Assay results: the EternaBench riboswitch data

System: MS2 coat protein
Assay: apparent Kd, MS2 coat protein; higher = weaker binding; RNA-MaP array; tryptophan 2.4 mM where present
Outline: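 In 100 mM Tris-HCl pH 7.5, 80 mM KCl, 4 mM MgCl2, BSA, DTT, yeast tRNA and Tween-20, SNAP-549-labelled MS2 coat protein was titrated from 0.7 or 1.5 nM, doubling to 3 µM, over designs transcribed by stalled E. coli RNA polymerase on Illumina sequencing-chip clusters. This was done first without ligand, then with ligand held constant. After green signal was normalised to red-channel RNA signal and control-cluster median Fmax, the apparent Kd was taken as the median of filtered per-cluster binding-curve fits.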

[1] = designed as: OFF switch for tryptophan, no ligand
[2] = ligand present: tryptophan, designed as: OFF switch for tryptophan
[3] = designed as: ON switch for tryptophan, no ligand
[4] = ligand present: tryptophan, designed as: ON switch for tryptophan

Sequence: AGAUGAGUCACGGCCGCCACUCUUAUCAGGAUCACCCAUGGUUAACAUGAGGAUCACCCAUGUCUGAGGACCGGGUGAUGAGCAU
- apparent Kd [1]: 21.6 nM
- apparent Kd [2]: 23.9 nM

Sequence: AGAUGAGUCACGGCCGCCACUCUUCACAGGUUCACCCUUGGUUAACAUGAGGAUCACCCAUGUGGGAGGACCGGGUGAUGAGCAU
- apparent Kd [1]: 13.7 nM
- apparent Kd [2]: 33.4 nM

Sequence: AGAUUCGACACGGCCGCCACUCGAGACGGAUUUCCGAGUGUCGAACAUGAGGAUCACCCAUGUCCGAGGACCGGGUGUUGAGUCU
- apparent Kd [1]: 32.2 nM
- apparent Kd [2]: 401 nM

Sequence: AGAUUCGACACGGCCGCCACUCGUGGAGGAUUUCCGAGUGUCGAACAUGAGGAUCACCCAUGUACGAGGACCGGGUGUUGAGUCU
- apparent Kd [1]: 28.4 nM
- apparent Kd [2]: 234 nM

Sequence: AGAUUCGACACGGCCGCCACUCUACACGGAUUUCCGAGUGUCGAACAUGAGGAUCACCCAUGUGGGAGGACCGGGUGUUGAGUCU
- apparent Kd [1]: 437 nM
- apparent Kd [2]: 1030 nM

Sequence: AGCACUGUGACGGCCGCCACUACAUAAAUAGGGUGGUCAGGUUCAUUACAUGAGGAUCACCCAUGUAGGACCGGGUCUCAGUGCA
- apparent Kd [1]: 9.99 nM
- apparent Kd [2]: 9.55 nM

Sequence: AGCGUGCAUCGGAAAACGAUGUACGCAAAUCGAGGACCGGUACGGCCGCCACUCGUCCUCAACAUGAGGAUCACCCAUGUAAUAA
- apparent Kd [1]: 19.1 nM
- apparent Kd [2]: 34.7 nM

Sequence: AGUAUUGGAAACAGUACUAGUGAUCCGGUCCGAGGACCGGUACGGCCGCCACUCGAAUUAAAUAAACAUGAGGAUCACCCAUGUA
- apparent Kd [1]: 16.8 nM
- apparent Kd [2]: 46.1 nM

Sequence: AGUCUGGACUCGGCCGCCACUCGUGAUGCUUUGGCACAUGAGGAUCACCCAUGUGGUCGGCCUUAGAGGACCGGGAGUACCAGCU
- apparent Kd [3]: 56.4 nM
- apparent Kd [4]: 12.9 nM

Sequence: AUACAUGAGGAUCACCCAUGUCCUCGUGAUCGAGGACCGGUACGGCCGCCACUCGGUCCUCGCGAGGUGGAGUCAAAGACUCCAA
- apparent Kd [3]: 128 nM
- apparent Kd [4]: 87.1 nM

Sequence: AUCUAUAGAGCGGCCGCCACUGAAUACAUGAGGAUCACCCAUGUAAUGUUAAGGUGGUCCUAGCUCAGGACCGGGCUCUAUAGAU
- apparent Kd [1]: 36.5 nM
- apparent Kd [2]: 22.2 nM

Sequence: CAAAAUUUAACGGCCGCCACUUACUCAUGAGGUAACAACAUGAGGAUCACCCAUGUUUGAGGAUCAAGGACCGGGUUAAAUUUUG
- apparent Kd [3]: 30.6 nM
- apparent Kd [4]: 18.2 nM

Sequence: CACAGUGCGAAAUUGAAUUCGCACGAUCCUCGAGGACCGGUACGGCCGCCACUCGCGCGGGUCGUACAUGAGGAUCACCCAUGUC
- apparent Kd [3]: 257 nM
- apparent Kd [4]: 368 nM

Sequence: CAUGCCAGGGCGGCCGCCACUGUGGCUACGGUACAUGAGGAUCACCCAUGUUUGUGGUUGAUCUACAGGACCGGGCCCUAGCACG
- apparent Kd [3]: 118 nM
- apparent Kd [4]: 238 nM

Sequence: CCUAUCCAGUCGGCCGCCACUGACCAUUUGGAACAGUGGGUGAAAACAUGAGGAUCACCCAUGUACAGGACCGGGACUGUAUAGG
- apparent Kd [1]: 11.6 nM
- apparent Kd [2]: 42 nM

Sequence: CGUAUUGGAAACAGUACGAGUGAUCCGGUCCGAGGACCGGUACGGCCGCCACUCGAAAAUAAAUAACAUGAGGAUCACCCAUGUA
- apparent Kd [1]: 16.7 nM
- apparent Kd [2]: 23.9 nM

Sequence: CUACAUUUGUAGAAACCGGUCAACAAUAAUCGAGGACCGGUACGGCCGCCACUCGUAUAAUUUAUUACAUGAGGAUCACCCAUGU
- apparent Kd [3]: 13.7 nM
- apparent Kd [4]: 13.8 nM

Sequence: CUACAUUUGUAGAAACCGGUCACCAUUAUUCGAGGACCGGUACGGCCGCCACUCGUAUCAUGUGAUACAUGAGGAUCACCCAUGU
- apparent Kd [3]: 28.8 nM
- apparent Kd [4]: 28.5 nM

Sequence: CUAUAAGUACCGGUCCUCAGAUCCUCAUGACGAGGACCGGUACGGCCGCCACUCGAAACAUGAGGAUCACCCAUGUAAUAAUAUC
- apparent Kd [1]: 20.7 nM
- apparent Kd [2]: 18.6 nM

Sequence: CUGUGUCCUUCGGCCGCCACUACAUGAGGAUCACCCAUGUCGUUACGGCUCCCAAUGACGCUUUGUAGGACCGGGAAGGAGUAUG
- apparent Kd [1]: 10.3 nM
- apparent Kd [2]: 15.8 nM

Sequence: CUUAUAUAUACGGCCGCCACUUACUCAUGAGGUAACAACAUGAGGAUCACCCAUGUUUGAGGAUCAAGGACCGGGUAUAUAUAAG
- apparent Kd [3]: 25.3 nM
- apparent Kd [4]: 18.2 nM

Sequence: GAGUACACUACGGCCGCCACUCAAGGAGCUACAUAGCUCCUAGACAUGAGGAUCACCCAUGUACCGAGGACCGGGUAGAUCCUUA
- apparent Kd [3]: 187 nM
- apparent Kd [4]: 97.3 nM

Sequence: GAUCAAAGAUCACAUGAGGAUCACCCAUGUCGAGGACCGGUACGGCCGCCACUCGCGGCGGUGAAAAUAGAUACAAAGUAUCUAU
- apparent Kd [1]: 77.6 nM
- apparent Kd [2]: 347 nM

Sequence: GAUUAAACAUGAGGAUCACCCAUGUAUAUACGAGGACCGGUACGGCCGCCACUCGAAAACGAGUAUCCUCGAAUAAACAUGAUAA
- apparent Kd [3]: 37.2 nM
- apparent Kd [4]: 67 nM

Sequence: GCGCGGCGAGUGCGGCGUGUUCCGCUCCGUCGAGGACCGGUACGGCCGCCACUCGACAUGAGGAUCACCCAUGUCGCCGCGCGUC
- apparent Kd [1]: 12.1 nM
- apparent Kd [2]: 12.3 nM

Sequence: GCUACAUGAGGAUCACCCAUGUAUGCGAGUCGAGGACCGGUACGGCCGCCACUCGCUUAACAUGAGGAUCACCCAUGUUACUCGC
- apparent Kd [3]: 64.6 nM
- apparent Kd [4]: 31.1 nM

Sequence: GCUAGGUCUACGGCCGCCACUAGACGUGGGUAAGACAUGAGGAUCACCCAUGUACUACAGGCGGAUAGGACCGGGUAGACCUAGC
- apparent Kd [3]: 114 nM
- apparent Kd [4]: 14.3 nM

Sequence: GCUAGGUCUACGGCCGCCACUAGACGUGGGUAAGACAUGAGGAUCACCCAUGUACUACGGGCGCUUAGGACCGGGUAGACCUAGC
- apparent Kd [3]: 204 nM
- apparent Kd [4]: 17.5 nM

Sequence: GGGAGGGAGGCGGCCGCCACUGAUUUUCAUAUAUAUAUAACAUGAGGAUCACCCAUGUAGAUAUGCAGGACCGGGCCUUUUUUUU
- apparent Kd [3]: 20.5 nM
- apparent Kd [4]: 17.6 nM

Sequence: GGGCGCUAUCCCGCGAGGGAUAGCGUUCGUCGAGGACCGGUACGGCCGCCACUCGAACGAGUGGUGACAUGAGGAUCACCCAUGU
- apparent Kd [1]: 50.2 nM
- apparent Kd [2]: 68.8 nM

Sequence: GGGUGGUAGGCGGCCGCCACUGAUUUUUAUUUAUAGAUGACAUGAGGAUCACCCAUGUUGAUAUGCAGGACCGGGCCUGUUGUUG
- apparent Kd [3]: 15.1 nM
- apparent Kd [4]: 13.2 nM

Sequence: GGUAUGUAUUCGGAAACGAAUGCAUACCAACGAGGACCGGUACGGCCGCCACUCGGCGGCGAUCAACAUGAGGAUCACCCAUGUA
- apparent Kd [1]: 40.4 nM
- apparent Kd [2]: 31 nM

Sequence: GGUAUGUAUUCGGAAACGAAUGCAUACCAACGAGGACCGGUACGGCCGCCACUCGGGCGGCGAUCACAUGAGGAUCACCCAUGUA
- apparent Kd [1]: 45.7 nM
- apparent Kd [2]: 46.7 nM

Sequence: GGUUGAUGACAUGAGGAUCACCCAUGUAGGCGAGGACCGGUACGGCCGCCACUCGACAUGAGGAUCACCCAUGUCGGCGUCCGUG
- apparent Kd [1]: 15.2 nM
- apparent Kd [2]: 26.2 nM

Sequence: GUUAUAACAAAAGUUGUAACAGUGGGUGAACGAGGACCGGUACGGCCGCCACUCGGACAUGAGGAUCACCCAUGUCCAUGUGAAA
- apparent Kd [1]: 16.2 nM
- apparent Kd [2]: 40.2 nM

Sequence: GUUAUAUCAAAAGAUGUAACAGUGGGUGAACGAGGACCGGUACGGCCGCCACUCGGACAUGAGGAUCACCCAUGUCCAUGUGAAA
- apparent Kd [1]: 17.9 nM
- apparent Kd [2]: 37.1 nM

Sequence: UAAACUACACAUGAGGAUCACCCAUGUGGCCGAGGACCGGUACGGCCGCCACUCGUGUGUUAAUAAAAGAACCGCAAAGUUCUGU
- apparent Kd [3]: 268 nM
- apparent Kd [4]: 83.3 nM

Sequence: UAACAUGAGGAUCACCCAUGUAUACUUAGUCGAGGACCGGUACGGCCGCCACUCGUACUUCAAGAUUUGGCGGAAAAUGUAUGUA
- apparent Kd [1]: 12.5 nM
- apparent Kd [2]: 15.1 nM

Sequence: UCGGUGCUCUACAUGAGGAUCACCCAUGUCCGAGGACCGGUACGGCCGCCACUCGCAAUCAAACAGACGUGGGCCAACUUUGCGU
- apparent Kd [1]: 10.3 nM
- apparent Kd [2]: 13.6 nM

Sequence: UCGGUUUUCUACAUGAGGAUCACCCAUGUCCGAGGACCGGUACGGCCGCCACUCGCAAUCAAACAGACGUGGGCCAAAUUUGCGU
- apparent Kd [1]: 10 nM
- apparent Kd [2]: 14.3 nM

Sequence: UUUGUAAUUGUCUGGUAGAUUUAUUUAUUUCGAGGACCGGUACGGCCGCCACUCGUUAAUUACAUGAGGAUCACCCAUGUUAGCU
- apparent Kd [1]: 13.4 nM
- apparent Kd [2]: 13.2 nM
